An excerpt weighted towards active compounds, which were near 4.9% of everything screened.
STAT1 blocker = STAT1 signaling inhibitors, primary screen, cell-based, HTS, luciferase reporter | NIH 3T3 STAT1-luciferase reporter, IFN-gamma, luminescence | inhibition, % at 5.5 µM | 200,000 compounds, 0.35% hits;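 active = inhibition above a set limit, the mean inhibition across all tested compounds plus 3 SD, cut at about 34% in these data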;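 note: 0% = IFN-gamma with DMSO and 100% = IFN-gamma with 300 µM nifuroxazide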
FLuc inh counter = firefly luciferase enzyme inhibitors, primary screen, artefact control for luciferase-based inhibitor screens, biochemical, luminescence, ATPLite | Luciferin 4-monooxygenase (Photinus pyralis), P08659 | 10 min | inhibition, % at 10 µM | 200,000 compounds, 1.5% hits | AID 1006, 2008;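 active = inhibition above about 50% when tested at 10 µM, limit read from the data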
Target sequence (P08659 whole entry, looked up): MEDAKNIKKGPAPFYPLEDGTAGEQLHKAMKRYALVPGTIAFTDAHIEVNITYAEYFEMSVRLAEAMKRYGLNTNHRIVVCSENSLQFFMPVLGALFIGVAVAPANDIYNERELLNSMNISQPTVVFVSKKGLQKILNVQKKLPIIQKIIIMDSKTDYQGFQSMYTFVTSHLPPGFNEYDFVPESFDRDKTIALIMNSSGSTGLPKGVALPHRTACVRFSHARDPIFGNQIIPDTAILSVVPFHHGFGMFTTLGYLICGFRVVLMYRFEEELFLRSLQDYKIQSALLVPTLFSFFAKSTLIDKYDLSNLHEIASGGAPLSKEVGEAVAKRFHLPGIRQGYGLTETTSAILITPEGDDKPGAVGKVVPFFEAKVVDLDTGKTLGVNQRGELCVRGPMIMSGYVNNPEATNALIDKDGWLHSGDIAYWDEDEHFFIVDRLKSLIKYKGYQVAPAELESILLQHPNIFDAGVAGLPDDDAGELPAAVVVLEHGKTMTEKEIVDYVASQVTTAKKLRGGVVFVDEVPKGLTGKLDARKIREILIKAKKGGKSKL
STAT1 act = STAT1 signaling activators, primary screen, cell-based, HTS, luciferase reporter; NIH 3T3 STAT1-luciferase reporter, IFN-gamma, luminescence; 100% = IFN-gamma alone, no compound; activation (% of control), % at 5.5 µM; 200,000 compounds, 2.6% hits; AID 932, 2007;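 active = activation above the screen-wide mean activation plus 3 SD, cut at about 130% in these data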;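 note: raw ratio to IFN-gamma control signal so 100% means no change and 0% no light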
STAT3 act = IL-6 driven STAT3 reporter potentiators, primary screen, U3A cells, luciferase, luminescence, MLSCN library; IL-6 STAT3-luciferase reporter; 100% = signal with IL-6 EC80 alone; activation (% of control), % at 5.6 µM; 190,000 compounds, 0.91% hits; AID 871, 2007;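 active = activation above the screen-wide mean of compound activation plus 3 SD, cut at about 130% in these data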;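 note: 0% = background luminescence of wells with medium and substrate only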
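Material: human STAT1-deficient U3A cells with stable STAT3-luciferase reporter / Probe or stimulus: IL-6 stimulus at 33 ng/mL final / Schedule: 1 h compound pre-exposure, 6 h IL-6 stimulation, 37 °C / Technique: luminescence / Read-out basis: percent of IL-6-only median luminescence / Control set: IL-6-only high control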
FLuc act counter = FLuc activators, initial screening, artefact control for FLuc-dependent activation tests, biochemical, ATPlite luminescence | Luciferin 4-monooxygenase (Photinus pyralis), P08659 | ATPlite luciferase biochemical, 10 min; 0 = ATP-free wells, 1 = DMSO control | activation factor at 10 µM | 200,000 tested, under 10 active | AID 1027, 2008;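 active = luciferase activation factor, scaled between plate controls, of at least 2 with compound at 10 µM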
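test system = cell-free luciferase reagent | medium = PBS as buffer for the ATP substrate | dosing = test compounds dosed from 2 mM stocks in 100% DMSO | incubation = 10 min at ambient temperature | detection = luminescence measurement of luciferase light output | benchmarks = low control with PBS replacing ATP, high control enzyme plus ATP without compound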
STAT3 blocker = IL-6 driven STAT3 reporter inhibitors, primary screen, U3A cells, luciferase, luminescence, MLSCN library | IL-6 STAT3-luciferase reporter; host cell line lacks STAT1 | inhibition, % at 5.5 µM | 190,000 compounds, 0.89% hits;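 active = inhibition above the mean inhibition across all screened compounds plus 3 SD, cut at about 44% in these data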;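 note: 0% = DMSO only wells and 100% = 100 µM nifuroxazide control wells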
* = called active by the depositor; · = no result given.

SMILES	STAT1 blocker	FLuc inh counter	STAT1 act	STAT3 act	FLuc act counter	STAT3 blocker
Cc1ccc(/C=C2/C(=O)c3ccc(C(=O)O)cc3C2=O)o1	3	42	96	108	0.6	-4
CN(CCO)c1c2c(nc3cc(-c4cccc(F)c4)nn13)CCCC2	-45	13	142*	94	0.9	11
COc1ccc(Cl)cc1-c1nc(-c2ccc(NC(=O)c3cccs3)cc2)no1	-33	12	129*	109	0.9	-8
O=C(CSc1nnnn1C1CCCCC1)Nc1ccccc1F	-1	-3	99	97	1	6
CC(C)OC(=O)c1cccnc1SCC(=O)N(C)c1ccccc1	6	-8	95	99	1.1	6
CCn1c(-c2ccccc2)csc1=Nc1ccc(S(=O)(=O)O)cc1	1	54*	99	85	0.5	18
C=CCSc1ncc(-c2ccccc2)cn1	-40	8	136*	94	0.9	9
COc1ccc2c(c1)C1=NN(/C(C)=C/C(C)=O)C(c3ccc(F)cc3)C1CC2 (stereo not drawn)	-9	2	108	132	1	-42
CCOc1cccc(OCCOc2ccc(C(=O)c3ccccc3)cc2)c1	-6	-3	105	107	1	-5
CCC(=O)Nc1cccc(NC(=S)NC(=O)c2ccc(C)cc2)c1	-48	23	145*	100	0.8	3
NC(=O)c1ccccc1NC(=O)/C=C/c1ccccc1	-32	82*	129*	98	0.2	-3
CCOc1cc(CNc2ccc(N(C)C)cc2)cc(Br)c1OCC(=O)NC(C)(C)C	-50	-4	145*	109	1	-5
O=C(Nc1ccc(N2CCCC2)cc1)c1ccccc1F	-53	71*	149*	95	0.3	6
Cc1cccc(N=Nc2c(C)[nH]n(C(N)=S)c2=O)c1C	-33	6	131*	108	0.9	-3
O=C1c2ccccc2CN1CCSC(=S)N1CCOCC1	-34	14	130*	107	0.9	-4
CCOC(=O)CC(NC(=O)c1cccc2c1C(=O)N(Cc1cccnc1)C2)c1ccc(OCC)c(OC)c1 (stereo not drawn)	8	-4	91	89	1	16
COC(=O)c1c(N2C(=O)[C@H]3[C@@H](C2=O)[C@]2(C(=O)Nc4c(C)cccc42)N2CCC[C@@H]32)sc(C)c1C	12	3	89	95	1	6
Cc1cc(NC(=O)c2noc3c2CCCCC3)no1	-24	21	122	90	0.8	16
NS(=O)(=O)c1ccc(CCNC(=O)CSc2nnc3ccccn23)cc1	8	-2	91	101	1	0
CC(C)[C@H](NC(=O)c1ccc(C(C)(C)C)cc1)C(=O)Nc1nnc(C2CC2)s1	5	-4	96	90	1	12
C=CCN(Cc1nc(-c2cc(OC)ccc2OC)oc1C)C1CCS(=O)(=O)C1 (stereo not drawn)	-3	-5	102	98	1.1	6
Cc1ccc(-n2c(C)csc2=N)cc1	-27	59*	125	92	0.4	15
O=c1c2oc3ccccc3c2ncn1Cc1ccc(Cl)cc1	-10	-5	110	109	1.1	-10
O=C(c1cnsn1)N1CCC(CO)(Cc2cccc(F)c2)CC1	-39	-1	133*	113	1	-9
COc1ccc(-c2c[n+]3c(n2-c2ccccc2)CCCCC3)cc1	21	-9	81	75	1.1	28
SMILES	STAT1 blocker	FLuc inh counter	STAT1 act	STAT3 act	FLuc act counter	STAT3 blocker
COc1ccc(CC(=O)Nc2ccc(C(=O)Nc3ccccc3C(=O)O)cc2)cc1OC	-1	-2	101	103	1	-6
O=C(Nc1nc(-c2ccc(S(=O)(=O)N3CCCCCC3)cc2)cs1)c1ccccc1	17	0	84	74	1	34
S=c1nc(-c2ccccc2)oc2c1CCCC2	-35	29	132*	116	0.7	-8
CCC1CCCCN1C(=O)c1cc(-c2ccc(Cl)c(Cl)c2)on1 (stereo not drawn)	-26	1	122	107	1	-4
C=CCNC(=S)NS(=O)(=O)c1cccs1	6	-5	95	99	1	10
Nc1nc2nccc(-c3ccc(Cl)cc3)n2n1	-24	51*	121	87	0.5	21
N#CC(C#N)=C(Nc1ccc(F)cc1)SCc1cccc(F)c1	49*	-5	56	52	1	59*
COc1ccccc1OCC(=O)OCC(=O)Nc1sccc1C(N)=O	-1	0	101	96	1	7
Cc1cc(SCCOc2ccccc2)nc(N)n1	-32	0	129*	103	1	1
CCN1CCN(S(=O)(=O)c2cccs2)CC1	-5	-6	105	99	1.1	3
CCC(C)NC(=O)Nc1ccc(C)cc1C (stereo not drawn)	4	-2	96	97	1	7
O=C(O)C1CCCCC1C(=O)Nc1cccc2ccccc12 (stereo not drawn)	-46	-6	143*	89	1.1	16
O=C(Nc1cccnc1)c1ccc(-c2ccccc2)cc1	-13	51*	112	85	0.5	24
CCOC(=O)Cc1csc(NC(=S)NC(=O)c2ccc(C)cc2)n1	9	80*	92	82	0.2	17
CCN(CC)C(=S)SCC(=O)NC12CC3CC(CC(C3)C1)C2	-8	-9	107	95	1.1	6
CC(/C=N/NC(=O)c1nn(C)c(C)c1Br)=C\c1ccccc1	-36	80*	132*	93	0.2	10
Oc1c(CN2CCCCC2)cc(Br)c2cccnc12	5	2	96	135*	1	-37
CCCC(=O)Nc1ccc2oc(-c3cccnc3)nc2c1	-17	13	116	91	0.9	15
Cc1[nH]c2ccccc2c1Cc1n[nH]c(=S)n1C	-8	4	106	104	1	-1
COC(=O)COc1cccc2c(=O)n(CC(=O)NCCc3ccccc3)ccc12	4	-4	96	98	1	2
NC(=O)CC1C(=O)N(c2ccc(F)cc2)C(=O)N1NC(=O)CCc1ccccc1 (stereo not drawn)	-4	-5	102	97	1.1	11
O=C(Nc1ccccn1)c1ccc2c(c1)OCO2	-28	47	125	89	0.5	16
Cc1cnc(C(=O)Nc2ccc(N3CCCCC3)cc2)cn1	-39	55*	135*	80	0.5	26

Bioassay records deposited in PubChem by several laboratories.
